# ANO1 block: TMEM16A chloride channel inhibitors, primary screen, cell-based, HTS; actives 1.2% (n = 310,000); normalized B-score (activity score, 25-100; higher = stronger inhibition) at 10 µM; HEK293 TMEM16A/YFP iodide influx fluorescence, ionomycin; AID 588511, 2011; Anoctamin-1 (Mus musculus), Q8BHY3;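 active = ratio plate-corrected score three or more library SD toward inhibition, starting fluorescence score within five deviations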;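 note: score derived from kinetic fluorescence span divided by baseline fluorescence per well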
# CHOP inhibitor: inhibitors of CHOP promoter induction, primary screen, cell-based, unfolded protein response, luciferase reporter | actives 3.8% (n = 220,000) | AID 2732, 2010 | CHO-K1 CHOP-promoter luciferase, tunicamycin-induced, 15-18 h | inhibition, % at 10 µM;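 active = compounds that reduced the stress-induced luciferase reporter signal by more than about 70% of percent inhibition, limit read from the data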;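 note: 0% = tunicamycin plus vehicle and 100% = wells without tunicamycin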
# CHOP UPR activ: activators of apoptotic CHOP UPR arm, primary screen, cell-based, CHO-CHOP luciferase reporter, luminescence, uHTS. UPR activation; percent of tunicamycin response over DMSO baseline. activation, % at 10 µM. actives 0.34% (n = 330,000). AID 449763, 2010;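 active = at 10 µM dose, activation of 40% or more, normalized to positive control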;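 note: 100% = tunicamycin at 10 µg/mL and 0% = DMSO alone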
#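 assay system = CHO CHOP reporter cells | amount = 500 CHO-CHOP cells per well | buffer or medium = F12 with 10% FBS | incubation = 16-18 h cell attachment, then 6 h compound exposure, 37 °C | detection = luminescence read with Steady-Glo | read-out = percent activation relative to tunicamycin control | controls = tunicamycin high control, DMSO low control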
# XBP1 UPR activ: activators of adaptive XBP1 UPR arm, primary screen, cell-based, CHO-XBP1 luciferase reporter, luminescence, uHTS. IRE1-XBP1 UPR activation; percent of tunicamycin response, DMSO as zero. activation, % at 20 µM. actives 0.33% (n = 330,000). AID 463104, 2010;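 active = versus positive control, 20 µM dose yields 30% or more activation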;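 note: 100% = tunicamycin at 10 µg/mL and 0% = DMSO only wells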
#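 Signal: luciferase luminescence; Assay system: CHO-XBP1 luciferase reporter cells; Amount: one thousand reporter cells per well; Dosing: 20 µM single concentration, DMSO 1%; Benchmarks: high control tunicamycin 10 µg/mL final, low control DMSO vehicle only; Schedule: 6 h compound exposure at 37 °C, 5% CO2; Evaluation: percent activation relative to tunicamycin reference.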
# Hep lipid drop: inhibitors of hepatocyte lipid droplet formation, primary screen, imaging, high-throughput imaging, BODIPY stain | AML12 mouse hepatocytes, oleate lipid droplets | inhibition, % at 6.5 µM | actives 0.4% (n = 240,000);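 active = lipid droplet intensity inhibited by at least 50%, with more than 500 cells counted; inconclusive = wells with under 300 cells, treated as cytotoxic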
#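 Material – mouse AML12 hepatocyte cell line, fixed after treatment · Compound dosing – one dose, 6.5 µM compound · Times – compound with oleate, overnight · Measured by – Image-based BODIPY and DAPI two-channel analysis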
# TMEM16A act: TMEM16A chloride channel activators or potentiators, primary screen, cell-based, HTS; HEK293 TMEM16A/YFP-H148Q/I152L, iodide quench fluorescence; active compounds read low; B-score at 10 µM; actives 0.3% (n = 340,000); AID 623877, 2012;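 active = fluorescence-ratio B-score plate-corrected deviation score at least 3 library SD below zero, with starting fluorescence score within 5 deviations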;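 note: channel opened by trigger with iodide after compound preincubation; score built on the fluorescence ratio of max minus min over baseline; more negative score means more quench and so TMEM16A activation or potentiation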
# Hep lipid conf: hepatocyte lipid droplet accumulation inhibitors, confirmation, imaging, AML12 mouse hepatocytes, single concentration, high-content | shares compounds with Hep lipid drop | BODIPY lipid droplet imaging; droplets induced with 100 µM oleic acid | inhibition, % at 5.2 µM | actives 65% (n = 870) | AID 463183, 2010;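 active = inhibition of lipid droplet metric at least 50%, with more than 300 cells in each of four replicates; inconclusive = wells under 300 cells, flagged as toxic or low count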;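 note: plate controls were DMSO with oleic acid for no effect and 5 µM Triacsin-C for full effect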
# AML12 tox img: AML12 hepatocyte cytotoxicity, counter-screen for hepatic lipid droplet formation project, imaging, DAPI nuclear morphology imaging. shares compounds with Hep lipid drop. AML12 mouse hepatocytes; active compounds read high; cells fed 100 µM oleate overnight. z-score at 5 µM. actives 3% (n = 870). AID 463200, 2010; in the data active = z-score above about 6.3;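 note: compound exposure lasted overnight at 37 °C before fixation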
# AML12 tox conf: AML12 hepatocyte cytotoxicity, confirmation, cytotoxicity control for hepatic lipid droplet formation project, cell-based, single concentration; shares compounds with Hep lipid drop; AML12 mouse hepatocyte viability, ATP luminescence; cells loaded with 100 µM oleic acid; cytotoxicity, % at 50 µM; 530 tested, under 10 active; AID 463219, 2010;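 active = cytotoxicity above 50% in each of four replicates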;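 note: compound exposure lasted overnight at 37 °C before the ATP read; 0% = DMSO-treated cells and 100% = wells with no cells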
# * = called active by the depositor; i = inactive; ? = inconclusive; / = no result given. Compounds with a hit are over-represented: about 4.2% of the library has one in this group of screens.
SMILES,ANO1 block,CHOP inhibitor,CHOP UPR activ,XBP1 UPR activ,Hep lipid drop,TMEM16A act,Hep lipid conf,AML12 tox img,AML12 tox conf
CCOc1ccc(N2CC(C(=O)Nc3cc(OCC)c(N4CCOCC4)cc3OCC)CC2=O)cc1 (stereo not given),/,/,-1,-2,/,i,/,/,/
O=C(/C=C/c1ccc(Cl)cc1)NC(=S)Nc1ccc(NC(=O)c2ccco2)cc1,i,-13,/,/,57*,i,14,3,/
CCOC(=O)C1CCN(C(=O)C2(NC(=O)Nc3ccccc3C)CCCCC2)CC1,i,/,1,-3,81*,i,98*,-0.28,5
CCOc1ccc(CCNC(=O)CSc2cc(=O)n(CC)c3ccccc23)cc1OCC,i,29,1,0,93*,i,105*,-0.19,14
Cc1ccc(C)c(NC(=O)Cn2cc(C(=O)C3CC3)c3ccccc32)c1,i,/,0,-3,75*,i,94*,-0.53,19
N/C(CSc1ccc(Cl)cc1)=N\NC(=O)c1ccncc1,i,0,-2,1,4,i,/,/,/
CCOC(=O)c1c(C)[nH]c(C(=O)COC(=O)c2ccc([N+](=O)[O-])o2)c1C,/,/,10,4,/,i,/,/,/
COc1ccc(S(=O)(=O)Nc2cccc(S(=O)(=O)N3CCCCCC3)c2)cc1,i,-15,/,/,5,i,/,/,/
CC1=C(/C=N/Nc2ccc([N+](=O)[O-])cc2[N+](=O)[O-])C(C)(C)CCC1,i,38,-1,1,72*,i,115*,-0.82,-13
COc1cccc(/C=N/NC(=O)CN2CC(c3ccccc3)CC2=O)c1OC (stereo not given),i,-1,1,0,-1,i,/,/,/
CC(C)n1c(O)c(N=NC(=O)C2COc3ccccc3O2)c2ccccc21 (stereo not given),i,42,0,13,52*,i,-1,-1.1,/
Cc1[nH]n(-c2ccccc2)c(=O)c1N=Nc1ccc(Cl)cc1,i,/,2,2,54*,i,51,0.57,/
COc1cc(C(=S)N2CCOCC2)cc(OC)c1OC(=O)c1ccccc1[N+](=O)[O-],i,/,-1,-1,56*,i,30,-0.23,/
CCc1ccc(NS(=O)(=O)c2cc3c(cc2C)n(C)c(=O)c(=O)n3C)cc1,i,/,0,-1,51*,i,93*,-0.7,5
CC(C)=CCC/C(C)=C/CNC(=O)C[C@H]1C[C@H](C(=O)N(C(C)C)C(C)C)[C@@]2(C)c3[nH]c4ccc(Cl)cc4c3CCN2C1=O,/,/,5,11,/,/,/,/,/
C=CCOc1ccc(/C=N/NC(=O)c2cc3c(OC)cc(OC)cc3[nH]2)cc1,i,/,2,-2,56*,i,51,2.3,/
O=[N+]([O-])c1cc(-n2cccc2)ccc1N1CCOCC1,i,2,0,0,9,i,/,/,/
Cc1nnc(SCc2nnc(-c3cccs3)o2)n1Cc1ccccc1,i,-13,1,0,-13,i,/,/,/
CCCCCc1cc(=O)oc2c(C(CCN(CC)CC)c3ccc(N(C)C)cc3)c(OC)cc(OC)c12 (stereo not given),i,64,5,5,22,i,/,/,/
COc1ccc(C(=O)OCC(=O)NC(C)CCc2ccccc2)c(OC)c1 (stereo not given),i,/,0,-4,75*,i,67,0.65,7
COc1ccc(C(C(=O)NCC2CCCO2)N(Cc2ccccc2)C(=O)CNC(=O)c2ccco2)cc1OC (stereo not given),i,/,1,-2,-2,i,/,/,/
FC(F)Oc1ccc(-c2csc(NNC3=NCCCCC3)n2)cc1,i,3,0,-2,95*,i,115*,0.88,25
Cc1cc2c(cc1S(=O)(=O)Nc1c(C)cccc1C)n(C)c(=O)c(=O)n2C,i,/,0,-2,71*,i,92*,-0.12,8
O=C1Cc2cc(O)ccc2O1,/,/,/,/,/,i,/,/,/
Cc1cc(C)n(-c2nc3c(c(=O)[nH]c(=O)n3C)n2CC(O)COc2ccc(Cl)cc2Cl)n1 (stereo not given),i,10,2,14,52*,i,-16,0.69,/
SMILES,ANO1 block,CHOP inhibitor,CHOP UPR activ,XBP1 UPR activ,Hep lipid drop,TMEM16A act,Hep lipid conf,AML12 tox img,AML12 tox conf
Cc1cc2c(cc1S(=O)(=O)NCc1ccccc1)OCC(=O)N2,i,/,-2,-3,0,i,/,/,/
N/C(=N\c1nc2c(c(=O)[nH]1)CCCC2)Nc1ccc(Oc2ccccc2)cc1,i,-1,0,-2,61*,i,41,1.1,/
CCc1ccc(NC(=O)CNC(=O)[C@@H]2Cc3ccccc3CN2C(=O)OC(C)(C)C)cc1,i,/,1,0,54*,i,76*,-0.28,2
COc1ccc(NC(=O)c2ccccc2NS(=O)(=O)c2ccc(C)cc2)c([N+](=O)[O-])c1,i,-9,4,-3,14,i,/,/,/
CCOC(=O)C1=C(C)N=c2s/c(=C/c3ccccc3)c(=O)n2C1c1ccc(OC)c(OC)c1 (stereo not given),i,26,-2,11,/,i,/,/,/
CCc1c(C#N)c(SCCC(=O)Nc2ccc(OC)cc2)nc2c1C(=O)CC(C)(C)C2,i,56,-1,-7,54*,i,89*,0.84,0
COc1ccccc1N=Nc1c(C)[nH]n(-c2ccccc2)c1=O,i,/,2,1,56*,i,4,0.029,/
COc1cccc(C(=O)NC(C)c2cccc3ccccc23)c1OC (stereo not given),i,/,-2,-4,-6,i,/,/,/
COc1ccc(C(C#N)N2CCOCC2)cc1 (stereo not given),i,0,-2,-8,53*,i,26,-1.1,/
Cc1ccc(C2/C(=C(/O)c3cnn(-c4ccccc4)c3C)C(=O)C(=O)N2CCCN2CCOCC2)o1 (stereo not given),i,0,5,1,96*,/,26,0.73,/

# Screens: PubChem BioAssay, several laboratories
